Tests used:
[1] = target: Muscarinic acetylcholine receptor M3 (Homo sapiens, UniProt P20309); assay: Antagonist activity at mAChR M3 in human CCRF-CEM cells assessed as inhibition of acetylcholine-mediated calcium flux incubated for 25 mins followed by acetylcholine stimulation measured for 90 secs; type: functional, cell-based
[2] = Metabolic stability in rat liver microsomes assessed as parent compound remaining; type: ADME, microsome
[3] = Permeability of the compound in pH 7.4 buffer after 4 hrs by PAMPA; type: ADME; details: read-out: permeability
Method in brief: (§1)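 Parallel artificial membrane permeability assay (PAMPA) for passive transcellular permeability, run at pH 7.4 and at pH 5.5, with permeability reported in nm/s.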

[4] = Metabolic stability in human liver microsomes assessed as parent compound remaining; type: ADME, microsome
[5] = target: C-X-C chemokine receptor type 4 (Homo sapiens, UniProt P61073); assay: Antagonist activity at CXCR4 in human CCRF-CEM cells assessed as inhibition of CXCL12-mediated calcium flux incubated for 25 mins followed by CXCL12 stimulation measured for 90 secs; type: functional, cell-based
[6] = Metabolic stability in mouse liver microsomes assessed as parent compound remaining; type: ADME, microsome
Cytochrome P450 2D6 = Cytochrome P450 2D6 (Homo sapiens, UniProt P10635); assay: Inhibition of recombinant human CYP2D6 expressed in insect microsomes using AMMC as substrate preincubated for 30 mins followed by NADPH addition measured after 45 mins by fluorescence assay; type: ADME
Cytochrome P450 3A4 = Cytochrome P450 3A4 (Homo sapiens, UniProt P08684); assay: Inhibition of CYP3A4 (unknown origin) using BFC as substrate; type: ADME
[7] = Permeability of the compound in pH 5.5 buffer after 4 hrs by PAMPA; type: ADME; details: PAMPA, pH 5.5; read-out: permeability; method in brief: as §1
Cytochrome P450 2C8 = target: T1, Cytochrome P450 2C8 (Homo sapiens, UniProt P10632); assay: Inhibition of CYP2C8 (unknown origin); type: ADME; details: human
T1 sequence (P10632 whole entry): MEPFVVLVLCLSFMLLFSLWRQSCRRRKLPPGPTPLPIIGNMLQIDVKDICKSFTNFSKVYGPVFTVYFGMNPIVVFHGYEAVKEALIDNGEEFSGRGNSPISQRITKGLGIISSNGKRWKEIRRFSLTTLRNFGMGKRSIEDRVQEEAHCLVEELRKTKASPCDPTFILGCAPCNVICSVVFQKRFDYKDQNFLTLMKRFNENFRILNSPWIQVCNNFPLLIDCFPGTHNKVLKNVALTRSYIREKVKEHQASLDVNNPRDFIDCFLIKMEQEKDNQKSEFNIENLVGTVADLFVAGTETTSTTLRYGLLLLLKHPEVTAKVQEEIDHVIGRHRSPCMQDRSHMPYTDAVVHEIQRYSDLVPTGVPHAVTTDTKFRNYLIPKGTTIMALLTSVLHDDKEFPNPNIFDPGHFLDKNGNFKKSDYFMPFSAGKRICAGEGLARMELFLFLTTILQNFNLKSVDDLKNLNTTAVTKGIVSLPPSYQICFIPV

Cytochrome P450 1A2 = target: T2, Cytochrome P450 1A2 (Homo sapiens, UniProt P05177); assay: Inhibition of CYP1A2 (unknown origin); type: ADME
T2 sequence (P05177 whole entry): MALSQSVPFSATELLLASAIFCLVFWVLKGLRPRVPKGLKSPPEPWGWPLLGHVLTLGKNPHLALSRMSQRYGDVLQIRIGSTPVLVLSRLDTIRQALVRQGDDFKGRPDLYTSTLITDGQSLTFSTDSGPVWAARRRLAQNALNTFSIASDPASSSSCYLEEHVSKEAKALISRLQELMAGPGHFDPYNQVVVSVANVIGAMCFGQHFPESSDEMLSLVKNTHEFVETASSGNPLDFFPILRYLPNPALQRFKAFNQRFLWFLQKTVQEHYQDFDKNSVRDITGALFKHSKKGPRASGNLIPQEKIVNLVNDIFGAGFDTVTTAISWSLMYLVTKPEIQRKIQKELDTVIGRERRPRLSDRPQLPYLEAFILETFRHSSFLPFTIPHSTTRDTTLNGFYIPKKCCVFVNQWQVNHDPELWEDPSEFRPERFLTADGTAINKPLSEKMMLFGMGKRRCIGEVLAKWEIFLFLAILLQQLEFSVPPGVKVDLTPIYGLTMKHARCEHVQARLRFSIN

Cytochrome P450 2B6 = target: T3, Cytochrome P450 2B6 (Homo sapiens, UniProt P20813); assay: Inhibition of CYP2B6 (unknown origin); type: ADME
T3 sequence (P20813 whole entry): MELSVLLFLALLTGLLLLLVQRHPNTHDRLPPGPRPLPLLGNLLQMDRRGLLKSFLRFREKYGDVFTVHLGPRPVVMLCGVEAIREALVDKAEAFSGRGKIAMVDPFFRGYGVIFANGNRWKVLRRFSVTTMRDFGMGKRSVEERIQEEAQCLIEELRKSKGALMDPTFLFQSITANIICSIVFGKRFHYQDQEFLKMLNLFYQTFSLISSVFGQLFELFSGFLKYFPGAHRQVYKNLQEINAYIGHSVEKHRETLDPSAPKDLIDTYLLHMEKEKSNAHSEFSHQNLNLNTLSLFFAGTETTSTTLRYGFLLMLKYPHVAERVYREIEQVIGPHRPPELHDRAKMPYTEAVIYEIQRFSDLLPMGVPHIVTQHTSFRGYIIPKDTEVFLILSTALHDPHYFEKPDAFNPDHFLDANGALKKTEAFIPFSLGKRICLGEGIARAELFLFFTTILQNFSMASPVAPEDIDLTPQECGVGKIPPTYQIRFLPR

Cytochrome P450 2A6 = target: T4, Cytochrome P450 2A6 (Homo sapiens, UniProt P11509); assay: Inhibition of CYP2A6 (unknown origin); type: ADME
T4 sequence (P11509 whole entry): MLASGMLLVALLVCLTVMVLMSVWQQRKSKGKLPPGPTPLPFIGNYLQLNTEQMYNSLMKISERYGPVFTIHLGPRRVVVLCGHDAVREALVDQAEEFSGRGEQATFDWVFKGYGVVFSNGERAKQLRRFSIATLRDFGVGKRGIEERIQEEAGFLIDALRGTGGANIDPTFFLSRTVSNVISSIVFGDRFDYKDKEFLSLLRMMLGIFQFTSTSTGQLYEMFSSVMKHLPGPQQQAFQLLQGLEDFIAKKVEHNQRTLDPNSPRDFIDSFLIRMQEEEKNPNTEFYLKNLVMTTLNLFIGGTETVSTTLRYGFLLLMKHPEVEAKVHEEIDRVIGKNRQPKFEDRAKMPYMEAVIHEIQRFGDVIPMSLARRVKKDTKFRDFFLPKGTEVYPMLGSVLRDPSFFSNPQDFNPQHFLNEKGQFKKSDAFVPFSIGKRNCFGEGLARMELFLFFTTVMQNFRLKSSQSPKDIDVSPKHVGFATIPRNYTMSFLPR

Cytochrome P450 2C9 = Cytochrome P450 2C9 (Homo sapiens, UniProt P11712); assay: Inhibition of CYP2C9 (unknown origin); type: ADME
Cytochrome P450 2C19 = Cytochrome P450 2C19 (Homo sapiens, UniProt P33261); assay: Inhibition of CYP2C19 (unknown origin); type: ADME; details: human
Chain of Cytochrome P450 2C19 (P33261 whole entry): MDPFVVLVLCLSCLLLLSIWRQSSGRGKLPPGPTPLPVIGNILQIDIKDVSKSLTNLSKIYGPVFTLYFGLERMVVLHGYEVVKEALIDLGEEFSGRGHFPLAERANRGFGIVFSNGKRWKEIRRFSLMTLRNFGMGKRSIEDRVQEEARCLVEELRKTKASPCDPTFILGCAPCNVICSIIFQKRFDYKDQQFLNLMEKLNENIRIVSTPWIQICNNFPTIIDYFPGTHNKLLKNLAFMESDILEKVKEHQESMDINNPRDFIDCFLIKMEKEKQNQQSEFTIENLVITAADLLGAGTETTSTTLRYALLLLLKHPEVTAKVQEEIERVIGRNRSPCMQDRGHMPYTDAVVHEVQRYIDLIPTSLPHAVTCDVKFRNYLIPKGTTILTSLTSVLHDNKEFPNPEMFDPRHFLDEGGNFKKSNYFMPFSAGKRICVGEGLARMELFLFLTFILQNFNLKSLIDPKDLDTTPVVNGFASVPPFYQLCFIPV

Chain of Cytochrome P450 3A4 (P08684 whole entry): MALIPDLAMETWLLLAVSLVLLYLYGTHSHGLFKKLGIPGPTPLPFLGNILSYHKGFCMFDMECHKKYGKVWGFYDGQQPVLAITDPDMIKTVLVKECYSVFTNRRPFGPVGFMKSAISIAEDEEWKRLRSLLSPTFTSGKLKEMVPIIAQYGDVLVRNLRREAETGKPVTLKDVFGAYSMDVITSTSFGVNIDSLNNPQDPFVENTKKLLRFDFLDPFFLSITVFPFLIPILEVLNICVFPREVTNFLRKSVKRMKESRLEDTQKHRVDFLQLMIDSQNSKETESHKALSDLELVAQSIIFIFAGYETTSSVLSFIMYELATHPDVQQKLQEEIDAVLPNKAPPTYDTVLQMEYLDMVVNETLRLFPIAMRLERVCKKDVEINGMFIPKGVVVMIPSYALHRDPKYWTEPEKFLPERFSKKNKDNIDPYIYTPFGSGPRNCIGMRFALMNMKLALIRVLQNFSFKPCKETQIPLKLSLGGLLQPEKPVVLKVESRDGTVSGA
Chain of Cytochrome P450 2D6 (P10635 whole entry): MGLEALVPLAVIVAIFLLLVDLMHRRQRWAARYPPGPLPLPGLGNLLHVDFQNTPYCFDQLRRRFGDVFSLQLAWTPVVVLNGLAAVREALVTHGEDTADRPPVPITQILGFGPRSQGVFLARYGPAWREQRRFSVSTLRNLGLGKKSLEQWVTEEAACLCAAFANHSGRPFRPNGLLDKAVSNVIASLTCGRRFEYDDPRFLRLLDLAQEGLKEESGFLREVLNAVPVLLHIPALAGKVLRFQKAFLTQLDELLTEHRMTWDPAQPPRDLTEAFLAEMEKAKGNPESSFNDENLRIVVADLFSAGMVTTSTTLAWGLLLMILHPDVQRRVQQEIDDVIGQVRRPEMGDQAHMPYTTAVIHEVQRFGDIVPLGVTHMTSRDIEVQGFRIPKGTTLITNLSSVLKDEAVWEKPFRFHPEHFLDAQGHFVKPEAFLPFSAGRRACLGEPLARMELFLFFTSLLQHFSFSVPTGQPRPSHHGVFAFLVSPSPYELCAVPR
Chain of C-X-C chemokine receptor type 4 (P61073 whole entry): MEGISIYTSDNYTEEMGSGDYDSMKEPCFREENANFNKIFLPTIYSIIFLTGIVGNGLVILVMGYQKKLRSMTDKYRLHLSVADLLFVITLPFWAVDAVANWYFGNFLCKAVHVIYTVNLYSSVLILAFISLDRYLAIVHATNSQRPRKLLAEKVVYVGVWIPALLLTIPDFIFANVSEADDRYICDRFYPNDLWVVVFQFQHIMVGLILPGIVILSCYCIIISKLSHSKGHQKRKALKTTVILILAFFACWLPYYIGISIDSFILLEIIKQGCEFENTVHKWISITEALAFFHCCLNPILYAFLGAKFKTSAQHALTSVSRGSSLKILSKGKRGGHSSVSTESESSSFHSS
Chain of Muscarinic acetylcholine receptor M3 (P20309 whole entry): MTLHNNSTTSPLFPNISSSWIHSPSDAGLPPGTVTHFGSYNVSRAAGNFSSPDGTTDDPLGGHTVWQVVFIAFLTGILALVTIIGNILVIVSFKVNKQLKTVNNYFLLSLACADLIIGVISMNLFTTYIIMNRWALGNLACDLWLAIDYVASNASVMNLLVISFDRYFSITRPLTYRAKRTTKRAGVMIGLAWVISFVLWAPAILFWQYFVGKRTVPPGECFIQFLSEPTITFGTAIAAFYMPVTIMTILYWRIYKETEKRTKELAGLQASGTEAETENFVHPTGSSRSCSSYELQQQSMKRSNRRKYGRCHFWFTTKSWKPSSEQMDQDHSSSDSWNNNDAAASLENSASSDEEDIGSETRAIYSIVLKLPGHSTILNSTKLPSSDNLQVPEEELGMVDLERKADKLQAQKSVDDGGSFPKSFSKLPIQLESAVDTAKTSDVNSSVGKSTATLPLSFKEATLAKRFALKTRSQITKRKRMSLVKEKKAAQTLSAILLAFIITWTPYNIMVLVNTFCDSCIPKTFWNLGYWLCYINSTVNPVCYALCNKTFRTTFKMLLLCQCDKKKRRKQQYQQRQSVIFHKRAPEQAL
Chain of Cytochrome P450 2C9 (P11712 whole entry): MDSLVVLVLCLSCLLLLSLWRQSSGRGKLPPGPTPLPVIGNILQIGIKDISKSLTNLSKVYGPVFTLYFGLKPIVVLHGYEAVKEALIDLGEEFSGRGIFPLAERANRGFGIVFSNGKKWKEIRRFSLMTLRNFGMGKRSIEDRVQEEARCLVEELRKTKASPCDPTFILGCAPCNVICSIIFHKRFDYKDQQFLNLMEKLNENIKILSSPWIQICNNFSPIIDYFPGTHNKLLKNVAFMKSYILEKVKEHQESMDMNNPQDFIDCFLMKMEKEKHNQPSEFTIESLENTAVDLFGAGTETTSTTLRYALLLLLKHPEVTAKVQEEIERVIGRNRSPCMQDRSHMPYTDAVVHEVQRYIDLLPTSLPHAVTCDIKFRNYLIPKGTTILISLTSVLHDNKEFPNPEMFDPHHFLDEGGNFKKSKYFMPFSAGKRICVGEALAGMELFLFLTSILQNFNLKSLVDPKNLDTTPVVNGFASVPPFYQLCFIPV

NC/C=C\CN(C[C@H]1Cc2ccccc2CN1)[C@H]1CCCc2cccnc21
IC50 [1]: 610 nM
Stability [2]: 4%
Papp at 4 h [3]: 57 ×10⁻⁶ cm/s
Stability [4]: 100%
IC50 [5]: 10 nM
Stability [6]: 4%

N[C@H]1CC[C@H](CN(C[C@H]2Cc3ccccc3CN2)[C@H]2CCCc3cccnc32)CC1
IC50 [1]: > 33000 nM
Stability [2]: 51%
IC50 (Cytochrome P450 2D6): 760 nM
IC50 (Cytochrome P450 3A4): 10000 nM
Papp at 4 h [3]: 1.2 ×10⁻⁶ cm/s
Stability [4]: 39%
IC50 [5]: 280 nM
Stability [6]: 44%

NC(=O)NC/C=C\CN(C[C@H]1Cc2ccccc2CN1)[C@H]1CCCc2cccnc21
IC50 [1]: > 16000 nM
Stability [2]: 2%
IC50 (Cytochrome P450 2D6): 470 nM
Papp at 4 h [7]: 1.3 ×10⁻⁶ cm/s
Papp at 4 h [3]: 11 ×10⁻⁶ cm/s
Stability [4]: 73%
IC50 [5]: 210 nM
Stability [6]: 2%

NC/C=C/CN(C[C@H]1Cc2ccccc2CN1)[C@H]1CCCc2cccnc21
IC50 [1]: > 16000 nM
Stability [2]: 34%
inhibition (INH) (Cytochrome P450 2C8): Not Active
inhibition (INH) (Cytochrome P450 1A2): Not Active
Papp at 4 h [7]: 26 ×10⁻⁶ cm/s
inhibition (INH) (Cytochrome P450 2B6): Not Active
Papp at 4 h [3]: 83 ×10⁻⁶ cm/s
Stability [4]: 100%
inhibition (INH) (Cytochrome P450 2A6): Not Active
inhibition (INH) (Cytochrome P450 2C9): Not Active
inhibition (INH) (Cytochrome P450 2C19): Not Active
Stability [6]: 11%

C/C(=C/CN(C[C@H]1Cc2ccccc2CN1)[C@H]1CCCc2cccnc21)CN
IC50 [1]: 32 nM
Stability [2]: 1%
IC50 (Cytochrome P450 2D6): < 27 nM
Papp at 4 h [7]: 0.4 ×10⁻⁶ cm/s
IC50 (Cytochrome P450 3A4): > 20000 nM
Papp at 4 h [3]: 1.1 ×10⁻⁶ cm/s
Stability [4]: 100%
IC50 [5]: 8.6 nM
Stability [6]: 2%

NCC1=C(CN(C[C@H]2Cc3ccccc3CN2)[C@H]2CCCc3cccnc32)CCCC1
IC50 [1]: 23000 nM
Stability [2]: 1%
IC50 (Cytochrome P450 2D6): 180 nM
Papp at 4 h [7]: 17 ×10⁻⁶ cm/s
Stability [4]: 65%
IC50 [5]: 230 nM
Stability [6]: 2%

N[C@H]1CC[C@H](N(C[C@H]2Cc3ccccc3CN2)[C@H]2CCCc3cccnc32)CC1
IC50 [1]: > 33000 nM
Stability [2]: 71%
IC50 (Cytochrome P450 2D6): 2500 nM
Papp at 4 h [7]: 0.6 ×10⁻⁶ cm/s
IC50 (Cytochrome P450 3A4): > 20000 nM
Papp at 4 h [3]: 3.7 ×10⁻⁶ cm/s
Stability [4]: 95%
IC50 [5]: 34 nM
Stability [6]: 77%

C/C(=C/CN)CN(C[C@H]1Cc2ccccc2CN1)[C@H]1CCCc2cccnc21
IC50 [1]: 1100 nM
Stability [2]: 2%
IC50 (Cytochrome P450 2D6): 88 nM
Papp at 4 h [7]: 8.3 ×10⁻⁶ cm/s
IC50 (Cytochrome P450 3A4): > 20000 nM
Papp at 4 h [3]: 25 ×10⁻⁶ cm/s
Stability [4]: 96%
Stability [6]: 2%

N[C@H]1CC[C@@H](N(C[C@H]2Cc3ccccc3CN2)[C@H]2CCCc3cccnc32)CC1
IC50 [1]: > 33000 nM
Stability [2]: 24%
IC50 (Cytochrome P450 2D6): 81 nM
Papp at 4 h [7]: 1 ×10⁻⁶ cm/s
IC50 (Cytochrome P450 3A4): > 20000 nM
Stability [4]: 86%
IC50 [5]: 1800 nM
Stability [6]: 56%
